Screening data deposited in PubChem BioAssay by Broad Institute.
Compounds with a hit are over-represented: about 1.2% of the library has one in this group of screens.
CAL PDZ FP-1 – CAL PDZ peptide-binding inhibitors, primary screen, biochemical, fluorescence polarization, Cer-tagged CAL PDZ, HTS | AID 504414, 2011 | 330,000 tested, 0.02% active | purified CAL PDZ, TMR-peptide fluorescence polarization, 1 h | inhibition, % at 20 µM | Golgi-associated PDZ and coiled-coil motif-containing protein (Homo sapiens), Q9HD26;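 active = highest replicate inhibition of at least 40%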;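 also: plate controls were DMSO neutral control wells for no effect and unlabeled competitor peptide control wells for full effect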
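System: tagged CAL PDZ domain. Schedule: 1 h room-temperature incubation prior to read. Signal: fluorescence polarization (mP). Measure: percent inhibition from loss of millipolarization.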
ARNT-TACC3 inh – disruptors of ARNT/TACC3 protein interaction, primary screen, biochemical, AlphaScreen, single concentration; Transforming acidic coiled-coil-containing protein 3 (Homo sapiens), Q9Y6A5; AlphaScreen His-ARNT PAS-B/GST-TACC3 binding, luminescence; TACC3 fragment carries E629A point mutation; inhibition, % at 9.99 µM; 390,000 tested, 0.66% active;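 active = mean inhibition of replicates at least 50% and at least half of replicates each reaching 50%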;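 also: 0% = complete ARNT plus TACC3 wells and 100% = ARNT alone without TACC3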
CAL PDZ FP-2 – untagged CAL PDZ binding inhibitors, primary screen, biochemical, fluorescence polarization, HTS; inhibition, % at 24.9 µM; Golgi-associated PDZ and coiled-coil motif-containing protein (Homo sapiens), Q9HD26; 300,000 tested, 0.92% active; purified CAL PDZ, TMR-peptide fluorescence polarization, 1 h;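 active = mean inhibition of at least 30% with at least half of replicates also reaching 30%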;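 also: 0% = DMSO neutral control and 100% = excess unlabeled competitor peptide PRC23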
Starred values were filed as active, the others as inactive; x = no result shown.

SMILES | CAL PDZ FP-1 | ARNT-TACC3 inh | CAL PDZ FP-2
O=C(C[C@H]1CC[C@H](NC(=O)c2ccc(F)cc2)[C@@H](CO)O1)NCc1ccncn1 | x | -1.8 | x
CN(C)C(=O)c1ccc(NC(=O)c2ccc(-c3ccc(Cl)cc3)o2)cc1 | -2.9 | -28.9 | 61.6*
CC(C)NC(=O)N(C)C[C@@H]1OCCCC[C@@H](C)Oc2ccc(NS(=O)(=O)c3ccc(Cl)cc3)cc2C(=O)N([C@@H](C)CO)C[C@@H]1C | x | -7.7 | x
CCc1ccc(NC(=O)c2ccc(NC(=O)C3CCCO3)cc2)cc1 (stereo not given) | -3.2 | -3.3 | -7.3
CCOC(=O)C1=C(C)N=c2s/c(=C\c3ccc(OCC(=O)O)cc3)c(=O)n2C1c1ccccc1 (stereo not given) | -1.9 | 19.0 | -9.3
O=C1c2ccsc2SCCN1Cc1ccc(Cl)cc1 | -0.7 | -8.5 | -1.8
COC(=O)CCC(=O)OC1(C)C(=O)C=C2C=C(C3CC3)N(CCc3c[nH]c4ccccc34)C=C2C1=O (stereo not given) | 0.3 | 6.6 | 0.5
CO[C@@H]1CN(C)C(=O)c2ccc(NC(C)=O)cc2OC[C@@H](C)N(Cc2ccccn2)C[C@@H]1C | x | 2.3 | x
CC(C)(C)c1ccc(C(=O)N2CCN(Cc3ccccc3)CC2)cc1 | -1.0 | -48.8 | -1.4
O=C(O)CCN(Cc1ccccc1)S(=O)(=O)c1ccc(Cl)cc1F | 0.2 | -3.1 | -0.7
COc1ccc(OC)c(NC(=O)C(C)SCc2nc3sc(C)c(C)c3c(=O)[nH]2)c1 (stereo not given) | -1.7 | 19.9 | 15.3
CCOc1ccc(C(C(=O)NCC2CCCO2)N(Cc2ccccc2)C(=O)c2snc(C(N)=O)c2N)cc1 (stereo not given) | -0.1 | -0.3 | 88.0*
CC(NC(=O)c1ccccc1)C(=O)OCn1nnc2ccccc2c1=O (stereo not given) | -1.6 | x | 2.6
O=C(N[C@H]1CC[C@@H](CCNC(=O)c2ccccc2F)O[C@H]1CO)c1ccc2c(c1)OCO2 | x | -17.9 | x
CCCn1c(=C(C#N)C#N)s/c(=C2\C=Cc3ccccc3N2CC)c1=O | 0.1 | -2.9 | 54.9*
C[C@@H]1CN([C@H](C)CO)S(=O)(=O)c2ccc(C#CC(C)(C)O)cc2O[C@@H]1CN(C)C(=O)C1CCCCC1 | x | -4.2 | x
COCCNc1nc2c(c(=O)n(C)c(=O)n2C)n1Cc1cccc(C)c1 | 0.0 | -0.4 | 3.3
O=c1[nH]c(Nc2ccccc2Cl)cc2ccccc12 | 0.1 | 37.2* | -0.9
O=C(Nc1ccc(C(F)(F)F)cc1)N[C@H]1C=C[C@@H](CC(=O)N2CCCCC2)O[C@H]1CO | x | 0.2 | x
O=C(CCc1ccccc1)Nc1ccc(NC(=O)c2ccco2)cc1 | -2.4 | -5.1 | -2.1
CCCCNc1nc(=S)[nH]c2cc(OC)c(OC)cc12 | -2.4 | 59.7* | 0.5
COc1cc([N+](=O)[O-])ccc1NC(=O)/C=C/C(=O)O | -0.1 | -1.7 | 71.4*
CCNc1nc(NC(C)C)nc(SCCOC(=O)c2ccccc2)n1 | -2.3 | -5.0 | x
Cc1noc(C)c1NC(=O)Nc1cccc2c1O[C@@H](CN(C)C(=O)NC(C)C)[C@@H](C)CN([C@@H](C)CO)C2=O | x | -13.1 | x
CCOC(=O)N1CCC(Nc2c(Nc3ccc(F)cc3)c(=O)c2=O)CC1 | -0.3 | 4.5 | 59.1*
SMILES | CAL PDZ FP-1 | ARNT-TACC3 inh | CAL PDZ FP-2
C[C@H](CO)N1C[C@H](C)[C@H](CN(C)Cc2ccccc2F)Oc2cc(C#CC3CC3)ccc2S1(=O)=O | x | 5.7 | x
COC(=O)c1cn(NC(=O)Cc2ccc(OC)c(OC)c2)c(=O)c2ccccc12 | 0.0 | x | 6.4
COc1ccc(NC(=O)C2=CC(c3ccc(OC)cc3)=NS(=O)(=O)N2C)cc1 | -1.3 | 11.3 | x
O=C(O)c1ccccc1OCCOc1ccccc1C(=O)O | -1.1 | 50.0* | -2.7
CC(C)NC(=O)N(C)C[C@@H]1OCCCC[C@@H](C)Oc2ccc(NC(=O)Cc3ccccc3)cc2C(=O)N([C@H](C)CO)C[C@@H]1C | x | -11.1 | x
CCN1CCCc2cc(CN(CCN3CCOCC3)C(=S)Nc3ccccc3C)ccc21 | 0.4 | -2.3 | 16.9
CCOc1ccccc1-n1c(SCC(N)=O)nnc1-c1ccccc1 | 0.7 | 8.2 | 11.7
COc1ccccc1NC(=O)CCC(=O)Nc1cc(OC)c(NC(=O)c2cccs2)cc1OC | -0.4 | 26.1* | x
Cc1nn(Cc2ccccc2)c(C)c1NC(=O)Cn1nc([N+](=O)[O-])c(Cl)c1C | -0.9 | -5.7 | -4.5
CO[C@@H]1CN(C)C(=O)c2cc(NC(=O)c3ccccc3)ccc2OC[C@H](C)N(C(=O)C2CC2)C[C@@H]1C | x | 2.3 | x
CCN(C(=O)CN1C(=O)S/C(=C\c2ccccc2OC)C1=O)C1CCS(=O)(=O)C1 (stereo not given) | -4.0 | -1.9 | -2.3
c1ccc(-n2c(Cc3cn4ccsc4n3)nnc2N2CCOCC2)cc1 | -3.1 | 45.3* | -3.0
C[C@H](CO)N1C[C@H](C)[C@H](CN(C)C(=O)NC2CCCC2)Oc2ncc(-c3cccc(F)c3)cc2C1=O | x | -14.7 | x
CS(=O)(=O)N1Cc2ccccc2CC1C(=O)O (stereo not given) | -2.4 | -1.6 | 2.9
CCNC(=O)[C@H]1[C@H](CO)[C@H]2Cn3c(ccc(-c4ccccc4)c3=O)[C@H]2N1Cc1ccccn1 | x | 26.1 | x
COCC(=O)N1[C@@H]2CN(C(=O)Nc3ccccc3F)c3ccccc3[C@@H]2[C@@H]1CO | x | 2.5 | x
CC(C)NC(=O)COC(=O)c1cc(=O)[nH]c2ccccc12 | 0.0 | -1.5 | 16.6
CNC(=S)NNC(=O)c1cccc(N(C)C)c1 | -5.8 | -6.5 | -2.6
Cc1cc(C(=O)NNC(=O)Nc2ccc(Cl)cc2)no1 | 0.2 | -3.7 | x
COC(=O)CCC(=O)OC1(C)C(=O)C=C2C=C(C3CC3)N(CCc3ccccn3)C=C2C1=O (stereo not given) | 0.0 | 11.1* | 0.7
CCC(=O)Nc1ccc2c(c1)C(=O)N(C)[C@H]1CC[C@H](CC(=O)N3CCCCC3)O[C@@H]1CO2 | x | 1.9 | x
COCCNC(=O)C[C@H]1C[C@@H]2c3cc(NC(=O)c4ccc5c(c4)OCO5)ccc3O[C@@H]2[C@H](CO)O1 | x | 4.9 | x
O=C(Oc1cccc2cccnc12)c1ccco1 | x | 53.9* | -2.1
O=C(COC(=O)c1cc(=O)[nH]c2ccccc12)Nc1cccc(S(=O)(=O)N2CCOCC2)c1 | -6.5 | 15.8 | 75.9*
COc1ccccc1NC(=O)Cn1nc(-c2ccncc2)nc1SCC(=O)NC1CCCC1 | -4.4 | -5.2 | 36.2*
C[C@H](CO)N1C[C@H](C)[C@H](CN(C)Cc2ccc3c(c2)OCO3)Oc2ccc(NC(=O)C3CC3)cc2CC1=O | x | -4.2 | x
COc1cc(/C=N/NC(=O)c2cc(C3CC3)[nH]n2)cc(OC)c1OC | -3.1 | 3.6 | -13.5
COC(=O)C1=CN(Cc2ccc(OC)c(OC)c2)C=C(C(=O)OC)C1c1cccc(F)c1 | -15.0 | -3.0 | 57.9*
